The values that follow come from ChEMBL document CHEMBL2021767, “Library-based discovery and characterization of daphnane diterpenes as potent and selective HIV inhibitors in Daphne gnidium” (J Nat Prod, 2012).

Usually EC50 stands for the concentration that produces a half-maximal response.

Active and inactive are the calls of the source. The calls are words filed in the database; no cut-off is given here. Where only a bound is given, the exact number is not on record here.

Data set [1] relates to Human immunodeficiency virus 1. Nature of the data set: Antiviral activity against multidrug-resistant HIV1 106-PR infected in HEK293T cells assessed as inhibition of viral replication after 4 days by beta-galactosidase reporter gene assay. Type of data set: functional, organism-based. As to conditions: Human immunodeficiency virus 1, 106-PR, HEK-293T, 96 h. In a few lines:
(§1)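 HEK293T transfected with proviral DNA (wild-type NL4-3 CXCR4-tropic or NL-AD87 CCR5-tropic, or multiresistant 106-PR protease-inhibitor or 695-RT RT-inhibitor mutants), then co-cultured 4 days with HeLa-SxR5 reporter cells (CD4, CCR5, endogenous CXCR4, LTR-LacZ) plus test substance; DMEM/10% FBS, 37 °C, 7% CO2. β-galactosidase colorimetric read at 405 nm, normalized to plate controls; EC50 from fitted dose-response curves.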
Background: Reporter assays use an easily measured gene product as a stand-in for the process of interest.

Data set [2] concerns Human immunodeficiency virus 1. Nature of the data set: Resistance factor, ratio of EC50 for multidrug-resistant HIV1 106-PR infected in HEK293T cells to wildtype HIV1 infected in HEK293T cells. Type of data set: functional, HEK-293T. In a few lines: (§2)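 Resistance factor = EC50 against mutant virus (106-PR or 695-RT) divided by EC50 against wild-type; EC50s from 4-day HEK293T-transfection/HeLa-SxR5 co-culture with β-galactosidase read-out (405 nm), normalized to plate controls, curve-fitted.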

In data set [3] the test system is Human immunodeficiency virus 1. Description: Antiviral activity against CXCR4-tropic HIV1 NL4-3 infected in HEK293T cells assessed as inhibition of viral replication after 4 days by beta-galactosidase reporter gene assay. As to conditions: Human immunodeficiency virus 1, NL4-3, HEK-293T, 96 h. Type of data set: functional, organism-based. In short, it runs like this:
as §1

Data set [4] has as its system Human immunodeficiency virus 1. Nature of the data set: Antiviral activity against CCR5-tropic HIV1 NL-AD87 infected in HEK293T cells assessed as inhibition of viral replication after 4 days by beta-galactosidase reporter gene assay. As to conditions: Human immunodeficiency virus 1, NL-AD87, HEK-293T, 96 h. Type of data set: functional, organism-based. In short, it runs like this: as §1

The subject of a further data set is HEK-293T. Nature of the data set: Cytotoxicity against human HEK293T cells after 4 days by Alamar blue assay. Type of data set: cell-based. As to conditions: 96 h. In a few lines:
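Same culture set-up as the anti-HIV assay (HEK293T with HeLa-SxR5, DMEM/10% FBS, 37 °C, 7% CO2) but with no proviral DNA transfected; viability read with AlamarBlue after 4 days.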

Data set [5] concerns Human immunodeficiency virus 1. Nature of the data set: Antiviral activity against multidrug-resistant HIV1 695-RT infected in HEK293T cells assessed as inhibition of viral replication after 4 days by beta-galactosidase reporter gene assay. Type of data set: functional, organism-based. The conditions noted are these: Human immunodeficiency virus 1, 695-RT, HEK-293T, 96 h. In short, it runs like this:
as §1

The subject of data set [6] is Human immunodeficiency virus 1. Description: Resistance factor, ratio of EC50 for multidrug-resistant HIV1 695-RT infected in HEK293T cells to wildtype HIV1 infected in HEK293T cells. Type of data set: functional, HEK-293T. In short, it runs like this: as §2
The subject of data set [7] is PBMC. Nature of the data set: Down-regulation of CXCR4 expression in PHA- and IL-2-stimulated human PBMC membranes at 20 nM after 48 hrs by flow cytometric analysis. Type of data set: functional, cell-based. In a few lines: (§3)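 Healthy-donor PBMCs at 1 × 10^6 cells/mL in RPMI/10% FBS, activated 48 h with PHA 2.5 μg/mL and IL-2 300 IU/mL, then treated 48 h with 20 nM compound or vehicle (0.25% DMSO, 100 IU/mL IL-2). Sampled at 0, 2, 5, 24, 48 h; stained 40 min at 4 °C with FITC anti-CXCR4 or anti-CCR5, or PE anti-CD69, plus isotype controls; flow cytometry, % cells expressing each receptor.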

The subject of data set [8] is PBMC. Nature of the data set: Down-regulation of CCR5 expression in PHA- and IL-2-stimulated human PBMC membranes at 20 nM after 48 hrs by flow cytometric analysis. Type of data set: functional, cell-based. In a few lines: as §3
(Flow cytometry measures light scatter and fluorescence of single cells or particles in a stream.)

The subject of data set [9] is PBMC. Description: Upregulation of CD69 expression in PHA- and IL-2-stimulated human PBMC membranes at 20 nM after 48 hrs by flow cytometric analysis. Type of data set: functional, cell-based. In a few lines: as §3
Data set [10] relates to Human immunodeficiency virus 1. Description: Antiviral activity against wild type Human immunodeficiency virus 1 NL4-3 pseudotyped with VSV envelope infected in human HeLa-SxR5 cells assessed as inhibition of viral replication after 3 days by beta-galactosidase assay. Type of data set: functional, organism-based. In a few lines: (§4)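 Pseudoparticles made by cotransfecting HEK293T with env-defective NL4-3 provirus plus plasmid for full-length NL4-3 Env or VSV envelope; supernatants harvested 2 days post-transfection, cleared by low-speed spin, used to transduce HeLa-SxR5 with or without compound at increasing concentrations; β-galactosidase activity measured 3 days later; means ± standard deviation.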

Data set [11] concerns Human immunodeficiency virus 1. Nature of the data set: Antiviral activity against wild type Human immunodeficiency virus 1 NL4-3 pseudotyped with HIV envelope infected in human HeLa-SxR5 cells assessed as inhibition of viral replication after 3 days by beta-galactosidase assay. Type of data set: functional, organism-based. In short, it runs like this: as §4
Data set [12] has as its system Human immunodeficiency virus 1. Nature of the data set: Antiviral activity against wild type Human immunodeficiency virus 1 NL4-3 pseudotyped with VSV envelope infected in human HeLa-SxR5 cells assessed as inhibition of viral replication at 65 nM after 3 days by beta-galactosidase assay. Type of data set: functional, organism-based. In a few lines: as §4
In data set [13] the test system is Human immunodeficiency virus 1. Description: Antiviral activity against wild type Human immunodeficiency virus 1 NL4-3 pseudotyped with HIV envelope infected in human HeLa-SxR5 cells assessed as inhibition of viral replication at 65 nM after 3 days by beta-galactosidase assay. Type of data set: functional, organism-based. In a few lines: (§5)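 HEK293T cells cotransfected with an envelope-defective NL4-3-derived provirus plus a plasmid expressing full-length NL4-3 HIV envelope. Supernatants were harvested 2 days post-transfection, spun at low speed to clear debris, and used to transduce HeLa-SxR5 reporter cells (CD4/CCR5, endogenous CXCR4, HIV-LTR-LacZ) with or without compound. β-galactosidase was read colorimetrically at 405 nm 3 days later and normalised to positive and negative control wells as percent inhibition.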

For data set [14], the system named is Human immunodeficiency virus 1. Nature of the data set: Antiviral activity against wild type Human immunodeficiency virus 1 NL4-3 pseudotyped with VSV envelope infected in human HeLa-SxR5 cells assessed as inhibition of viral replication at 300 nM after 3 days by beta-galactosidase assay. Type of data set: functional, organism-based. In short, it runs like this:
as §4

Data set [15] deals with Human immunodeficiency virus 1. Nature of the data set: Antiviral activity against wild type Human immunodeficiency virus 1 NL4-3 pseudotyped with HIV envelope infected in human HeLa-SxR5 cells assessed as inhibition of viral replication at 300 nM after 3 days by beta-galactosidase assay. Type of data set: functional, organism-based. In a few lines:
as §5

On to `COC(=O)N[C@H](C(=O)N[C@@H](Cc1ccccc1)[C@@H](O)CN(Cc1ccc(-c2ccccn2)cc1)NC(=O)[C@@H](NC(=O)OC)C(C)(C)C)C(C)(C)C` [ATAZANAVIR], for which, in [1], the EC50 was 324 nM. Further, the “Ratio EC50” value in data set [2] came out at 7.
Regarding `C=C(C)[C@]12C[C@@H](C)[C@@]34O[C@](c5ccccc5)(O[C@@H]1[C@@H]3[C@@H]1O[C@]1(CO)[C@@H](O)[C@]1(O)C(=O)C(C)=C[C@H]14)O2` [DAPHNETOXIN], the EC50 in [3] was determined as 16.2 nM; in data set [4], 26.7 nM; in data set [5] it was 21 nM; in data set [1] it was 22 nM. Also, the Activity entry in the data set on HEK-293T is reported as “Non-toxic”. Moreover, the “Ratio EC50” value in data set [6] and in data set [2] was 1 in each case. The outcome with PBMC [7], in the data set on PBMC [8] and with PBMC [9] was Active. Further, the inhibition result in data set [10] and in [11] was “Dose-dependent effect” throughout.
As to `CC(C)CN(C[C@@H](O)[C@H](Cc1ccccc1)NC(=O)O[C@H]1CO[C@H]2OCC[C@H]21)S(=O)(=O)c1ccc(N)cc1` [DARUNAVIR], in data set [1], the EC50 worked out at 13700 nM. The “Ratio EC50” value in data set [2] was above 300.
In the case of `O=C1Nc2ccc(Cl)cc2[C@@](C#CC2CC2)(C(F)(F)F)O1` [EFAVIRENZ], the EC50 in data set [5] came out at 889 nM. Further, in [6], the “Ratio EC50” value is reported as 222. The inhibition entry in data set [12] and in data set [13] was “Active” throughout.
Consider `C=C(C)[C@]12C[C@@H](C)[C@@]34O[C@](/C=C/C=C/CCCCC)(O[C@@H]1[C@@H]3[C@@H]1O[C@]1(CO)[C@@H](O)[C@]1(O)C(=O)C(C)=C[C@H]14)O2` [EXCOECARIA TOXIN], for which the values for the EC50 in [3] and in [4] were 1080 nM and 1570 nM, respectively. Also, in the data set with HEK-293T, the Activity result was “Non-toxic”.
On to `C=C(C)[C@@]12O[C@@]3(c4ccccc4)O[C@@H]1[C@@H]1[C@@H]4O[C@]4(CO)[C@@H](O)[C@]4(O)C(=O)C(C)=C[C@H]4[C@@]1(O3)[C@H](C)[C@H]2OC(=O)/C=C/c1ccccc1` [GNIDICIN], for which the EC50 in data set [3] was 8.6 nM; in data set [4] it was 17.6 nM. Also, the Activity entry with HEK-293T is given as “Non-toxic”.
For `C=C(C)C12OC3(c4ccccc4)OC1[C@@H]1[C@@H]4O[C@]4(CO)[C@@H](O)[C@]4(O)C(=O)C(C)=C[C@H]4C1(O3)[C@H](C)[C@H]2OC(=O)/C=C/C=C/C=C/CCC` (stereo not given in full) [GNIDITRIN], in that order: 74 nM, 133 nM and “Non-toxic”.
`Nc1ccn([C@@H]2CS[C@H](CO)O2)c(=O)n1` [LAMIVUDINE]: in data set [5], the EC50 was above 20000 nM. For the same molecule, in data set [6], the “Ratio EC50” value is listed as above 300.
On to `Cc1cccc(C)c1OCC(=O)N[C@@H](Cc1ccccc1)[C@@H](O)C[C@H](Cc1ccccc1)NC(=O)[C@H](C(C)C)N1CCCNC1=O` [LOPINAVIR], for which, in [1], the EC50 is 160 nM. Besides, in data set [2], the “Ratio EC50” value worked out at 10.
For `CC(C)(C)NC(=O)[C@@H]1C[C@@H]2CCCC[C@@H]2CN1C[C@@H](O)[C@H](Cc1ccccc1)NC(=O)[C@H](CC(N)=O)NC(=O)c1ccc2ccccc2n1` [SAQUINAVIR], the EC50 in data set [1] is 12 nM. In data set [2], the “Ratio EC50” value came out at 1.
With `Cc1cn([C@H]2C[C@H](N=[N+]=[N-])[C@@H](CO)O2)c(=O)[nH]c1=O` [ZIDOVUDINE], the EC50 in data set [5] stood at 200 nM; in data set [1], 6 nM. In data set [6], the “Ratio EC50” value amounted to 11.
Regarding enfuvirtide, in data set [14], the inhibition entry is “inactive”. Also, the inhibition result in data set [15] is “Active”.
